Legend:
[1] = biological target: T1, Glucocorticoid receptor (Homo sapiens, UniProt P04150); test: Antagonist activity at glucocorticoid receptor in human HepG2 cells assessed as inhibition of dexamethasone-induced tyrosine amino transferase activity preincubated for 30 mins followed by dexamethasone addition measured after 20 hrs; format: cell-based
T1 sequence (P04150 whole entry): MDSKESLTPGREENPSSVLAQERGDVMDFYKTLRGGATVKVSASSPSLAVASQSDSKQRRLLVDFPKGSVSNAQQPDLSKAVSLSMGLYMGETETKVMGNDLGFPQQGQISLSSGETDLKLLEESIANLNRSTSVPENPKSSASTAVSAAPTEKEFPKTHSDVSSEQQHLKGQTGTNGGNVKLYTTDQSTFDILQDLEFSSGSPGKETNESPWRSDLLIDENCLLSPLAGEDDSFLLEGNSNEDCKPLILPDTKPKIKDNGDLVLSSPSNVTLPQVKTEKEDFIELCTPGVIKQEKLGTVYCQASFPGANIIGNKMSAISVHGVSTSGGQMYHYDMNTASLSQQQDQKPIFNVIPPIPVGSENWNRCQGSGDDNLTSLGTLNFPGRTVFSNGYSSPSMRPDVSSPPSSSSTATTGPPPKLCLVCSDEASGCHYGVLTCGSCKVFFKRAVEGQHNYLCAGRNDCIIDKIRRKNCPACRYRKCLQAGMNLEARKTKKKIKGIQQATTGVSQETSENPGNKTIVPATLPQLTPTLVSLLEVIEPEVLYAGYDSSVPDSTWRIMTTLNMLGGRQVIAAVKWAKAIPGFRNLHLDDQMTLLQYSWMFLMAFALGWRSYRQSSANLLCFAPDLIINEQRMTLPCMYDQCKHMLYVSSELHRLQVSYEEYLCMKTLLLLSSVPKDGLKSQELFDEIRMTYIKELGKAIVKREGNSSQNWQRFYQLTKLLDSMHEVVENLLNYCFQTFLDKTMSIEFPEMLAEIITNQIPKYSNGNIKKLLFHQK

[2] = AUC in Sprague-Dawley CD-1 rat plasma at 3 mg/kg, po administered as cassette dose via gavage measured up to 24 hrs by LC/MS analysis; format: ADME, organism-based; design: time < 24 hr, dose 3 mg/kg, route oral
Procedure, shortened: (§1)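 Three male Sprague Dawley CD-1 rats (220-250g) with jugular vein catheters; three test compounds plus a reference dosed together by oral gavage, 3mg/kg each, in DMSO:0.5% methylcellulose 10:90 (0.6mg/mL per compound), 5mL/kg. Plasma sampled pre-dose and at 0.25, 0.5, 1, 2, 4, 6, 8, 24 h; LC/MS.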

[3] = Cmax in Sprague-Dawley CD-1 rat plasma at 3 mg/kg, po administered as cassette dose via gavage measured up to 24 hrs by LC/MS analysis; format: ADME, organism-based; design: dose 3 mg/kg, route oral; procedure, shortened: as §1
[4] = biological target: T1, Glucocorticoid receptor; test: Displacement of fluormone GS Red from human glucocorticoid receptor after 4 hrs by fluorescence polarization assay
[5] = Cmax in Sprague-Dawley CD-1 rat plasma at 5 mg/kg, po administered through gavage measured up to 24 hrs by LC/MS analysis; format: ADME, organism-based; design: dose 5 mg/kg, route oral
Procedure, shortened: (§2)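 Jugular-catheterized male Sprague Dawley CD-1 rats (220-250g). Oral arm: five rats, 5mg/kg gavage, 1mg/mL in DMSO:0.5% methylcellulose 10:90, 5mL/kg, sampled pre-dose and 0.25-24 h. i.v. arm: three rats, 1mg/kg, 0.5mg/mL in DMSO:PEG400:propylene glycol 10:45:45, sampled pre-dose and 0.08-24 h. Plasma by LC/MS.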

[6] = Oral bioavailability in monkey plasma at 20 mg/kg measured up to 24 hrs by LC/MS analysis; format: ADME, organism-based, Macaca mulatta; conditions: rhesus monkey
Procedure, shortened: (§3)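 Monkey i.v./p.o. study: oral 20mg/kg in 10% DMSO, 0.1% Tween 80, 0.5% hydroxypropylmethylcellulose in water; i.v. dose 1mg/kg.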

[7] = AUC in monkey plasma at 20 mg/kg, po measured up to 24 hrs by LC/MS analysis; format: ADME, organism-based, Macaca mulatta; design: dose 20 mg/kg, time < 24 hr, route oral; conditions: rhesus monkey; procedure, shortened: as §3
[8] = Oral bioavailability in Sprague-Dawley CD-1 rat plasma at 5 mg/kg administered through gavage measured up to 24 hrs by LC/MS analysis; format: ADME, organism-based; procedure, shortened: as §2
[9] = AUC in Sprague-Dawley CD-1 rat plasma at 5 mg/kg, po administered through gavage measured up to 24 hrs by LC/MS analysis; format: ADME, organism-based; design: dose 5 mg/kg, time < 24 hr, route oral; procedure, shortened: as §2
[10] = Cmax in monkey plasma at 20 mg/kg, po measured up to 24 hrs by LC/MS analysis; format: ADME, organism-based, Macaca mulatta; design: dose 20 mg/kg, route oral; conditions: rhesus monkey; procedure, shortened: as §3

| Ki [1] [nM] | AUC at 24 h [2] [ng·h/mL] | Cmax [3] [ng/mL] | Ki [4] [nM] | Structure (SMILES) | further results |
| --- | --- | --- | --- | --- | --- |
| 60 |  |  |  | Cn1cc(S(=O)(=O)N2CC[C@H]3Cc4c(cnn4-c4ccc(F)cc4)C[C@]3(C(=O)c3cc(C(F)(F)F)ccn3)C2)nn1 |  |
|  | 726 | 125 |  | O=C(c1ccccn1)[C@]12Cc3cnn(-c4ccc(F)cc4)c3C=C1CCN(S(=O)(=O)c1ccc(C(F)(F)F)c(F)c1)C2 |  |
| 9.7 | 450 | 91.5 |  | Cn1cc(S(=O)(=O)N2CCC3=Cc4c(cnn4-c4ccc(F)cc4)C[C@]3(C(=O)c3cc(C(F)(F)F)ccn3)C2)nn1 |  |
| 44 |  |  |  | O=C(c1ccccn1)[C@]12Cc3cnn(-c4ccc(F)cc4)c3C[C@@H]1CCN(S(=O)(=O)c1cccc(C(F)(F)F)c1)C2 |  |
| 7.6 |  |  |  | O=C(c1cc(C(F)(F)F)ccn1)[C@]12Cc3cnn(-c4ccc(F)cc4)c3C=C1CCN(S(=O)(=O)c1cn[nH]c1)C2 |  |
| 12 | 283 | 110 |  | Cc1c(S(=O)(=O)N2CCC3=Cc4c(cnn4-c4ccc(F)cc4)C[C@]3(C(=O)c3cc(C(F)(F)F)ccn3)C2)cnn1C |  |
| 14 |  |  | 0.2 | Cc1cccc(S(=O)(=O)N2CCC3=Cc4c(cnn4-c4ccc(F)cc4)C[C@]3(C(=O)c3cccc(C)n3)C2)c1 |  |
| 63 |  |  | 0.88 | Cc1csc(C(=O)[C@]23Cc4cnn(-c5ccc(F)cc5)c4C=C2CCN(S(=O)(=O)c2cccc(C(F)(F)F)c2)C3)n1 |  |
| 3.3 | 44 | 11 | 0.08 | Cc1cccc(S(=O)(=O)N2CCC3=Cc4c(cnn4-c4ccc(F)cc4)C[C@]3(C(=O)c3cc(C)ccn3)C2)c1 |  |
| 4.5 | 217 | 70 | 0.15 | Cc1ccnc(C(=O)[C@]23Cc4cnn(-c5ccc(F)cc5)c4C=C2CCN(S(=O)(=O)c2cccc(C#N)c2)C3)c1 |  |
| 28 | 780 | 150 |  | Cn1cc(S(=O)(=O)N2CCC3=Cc4c(cnn4-c4ccc(F)cc4)C[C@]3(C(=O)c3ccccn3)C2)cn1 |  |
| 120 |  |  |  | Cn1nncc1S(=O)(=O)N1CC[C@H]2Cc3c(cnn3-c3ccc(F)cc3)C[C@]2(C(=O)c2cc(C(F)(F)F)ccn2)C1 |  |
|  | 974 | 215 |  | O=C(c1ccccn1)[C@]12Cc3cnn(-c4ccc(F)cc4)c3C=C1CCN(S(=O)(=O)c1ccc(F)c(F)c1)C2 |  |
| 37 |  |  | 0.23 | O=C(c1nccs1)[C@]12Cc3cnn(-c4ccc(F)cc4)c3C=C1CCN(S(=O)(=O)c1ccc(F)c(F)c1)C2 |  |
| 16 | 1220 | 197 | 0.59 | O=C(c1nccs1)[C@]12Cc3cnn(-c4ccc(F)cc4)c3C=C1CCN(S(=O)(=O)c1ccc(Cl)c(Cl)c1)C2 |  |
| 34 |  |  |  | Cn1cc(S(=O)(=O)N2CC[C@H]3Cc4c(cnn4-c4ccc(F)cc4)C[C@]3(C(=O)c3cc(C(F)(F)F)ccn3)C2)cn1 |  |
| 4.8 | 49 | 20 | 0.32 | N#Cc1cccc(S(=O)(=O)N2CCC3=Cc4c(cnn4-c4ccc(F)cc4)C[C@]3(C(=O)c3cc(C(F)(F)F)ccn3)C2)c1 |  |
| 1.7 |  |  | 0.19 | CCc1ccnc(C(=O)[C@]23Cc4cnn(-c5ccc(F)cc5)c4C=C2CCN(S(=O)(=O)c2cccc(C#N)c2)C3)c1 |  |
| 5.1 |  |  | 0.21 | Cc1ccnc(C(=O)[C@]23Cc4cnn(-c5ccc(F)cc5)c4C=C2CCN(S(=O)(=O)c2cccc(C(F)(F)F)c2)C3)c1 |  |
| 31 |  |  |  | Cn1nncc1S(=O)(=O)N1CCC2=Cc3c(cnn3-c3ccc(F)cc3)C[C@]2(C(=O)c2cc(C(F)(F)F)ccn2)C1 |  |

| Ki [1] [nM] | AUC at 24 h [2] [ng·h/mL] | Cmax [3] [ng/mL] | Ki [4] [nM] | Structure (SMILES) | further results |
| --- | --- | --- | --- | --- | --- |
| 10 |  |  | 0.29 | Cc1cnc(C(=O)[C@]23Cc4cnn(-c5ccc(F)cc5)c4C=C2CCN(S(=O)(=O)c2cccc(C(F)(F)F)c2)C3)s1 |  |
| 9.2 | 143 | 72 | 0.12 | O=C(c1ccccn1)[C@]12Cc3cnn(-c4ccc(F)cc4)c3C=C1CCN(S(=O)(=O)c1cc(F)cc(F)c1)C2 |  |
| 7.4 | 135 | 30 | 1.3 | Cc1cnc(C(=O)[C@]23Cc4cnn(-c5ccc(F)cc5)c4C=C2CCN(S(=O)(=O)c2ccc(F)c(F)c2)C3)s1 |  |
| 4.3 |  |  | 0.14 | Cc1ccnc(C(=O)[C@]23Cc4cnn(-c5ccc(F)cc5)c4C=C2CCN(S(=O)(=O)c2cc(F)cc(F)c2)C3)c1 |  |
| 68 |  |  |  | CCn1nccc1S(=O)(=O)N1CC[C@H]2Cc3c(cnn3-c3ccc(F)cc3)C[C@]2(C(=O)c2cc(C(F)(F)F)ccn2)C1 |  |
|  | 239 | 140 |  | N#Cc1cccc(S(=O)(=O)N2CCC3=Cc4c(cnn4-c4ccc(F)cc4)C[C@]3(C(=O)c3ccccn3)C2)c1 |  |
| 10 |  |  |  | CCn1nccc1S(=O)(=O)N1CCC2=Cc3c(cnn3-c3ccc(F)cc3)C[C@]2(C(=O)c2cc(C(F)(F)F)ccn2)C1 | Cmax [5]: 511 ng/mL; bioavailability [6]: 1.5%; AUC at 24 h [7]: 193 ng·h/mL; bioavailability [8]: 52%; AUC at 24 h [9]: 1530 ng·h/mL; Cmax [10]: 20.8 ng/mL |
|  | 83 | 31 |  | Cc1cccc(S(=O)(=O)N2CCC3=Cc4c(cnn4-c4ccc(F)cc4)C[C@]3(C(=O)c3ccccn3)C2)c1 |  |
| 7.4 | 135 | 30 | 0.32 | Cc1cnc(C(=O)[C@]23Cc4cnn(-c5ccc(F)cc5)c4C=C2CCN(S(=O)(=O)c2ccc(Cl)c(Cl)c2)C3)s1 |  |
| 7.5 |  |  | 0.14 | Cc1ccc(C(=O)[C@]23Cc4cnn(-c5ccc(F)cc5)c4C=C2CCN(S(=O)(=O)c2cccc(C)c2)C3)nc1 |  |
| 69 |  |  |  | Cc1n[nH]c(C)c1S(=O)(=O)N1CCC2=Cc3c(cnn3-c3ccc(F)cc3)C[C@]2(C(=O)c2cc(C(F)(F)F)ccn2)C1 |  |
| 6.6 | 863 | 291 |  | Cn1ccc(S(=O)(=O)N2CCC3=Cc4c(cnn4-c4ccc(F)cc4)C[C@]3(C(=O)c3cc(C(F)(F)F)ccn3)C2)n1 | Cmax [5]: 510 ng/mL; bioavailability [8]: 68%; AUC at 24 h [9]: 986 ng·h/mL |
| 12 |  |  |  | Cn1ncc(S(=O)(=O)N2CC[C@H]3Cc4c(cnn4-c4ccc(F)cc4)C[C@]3(C(=O)c3cc(C(F)(F)F)ccn3)C2)n1 [EXICORILANT] | Cmax [5]: 1260 ng/mL; bioavailability [8]: 100%; AUC at 24 h [9]: 9420 ng·h/mL |
| 24 |  |  |  | Cn1ccc(S(=O)(=O)N2CC[C@H]3Cc4c(cnn4-c4ccc(F)cc4)C[C@]3(C(=O)c3cc(C(F)(F)F)ccn3)C2)n1 |  |
| 5.7 | 421 | 113 | 0.14 | Cc1ccnc(C(=O)[C@]23Cc4cnn(-c5ccc(F)cc5)c4C=C2CCN(S(=O)(=O)c2ccc(F)c(F)c2)C3)c1 |  |
| 3.1 | 860 | 255 |  | Cn1ncc(S(=O)(=O)N2CCC3=Cc4c(cnn4-c4ccc(F)cc4)C[C@]3(C(=O)c3cc(C(F)(F)F)ccn3)C2)n1 [NENOCORILANT] |  |
| 17 | 446 | 103 | 0.48 | O=C(c1nccs1)[C@]12Cc3cnn(-c4ccc(F)cc4)c3C=C1CCN(S(=O)(=O)c1cccc(C(F)(F)F)c1)C2 |  |
| 4.6 | 701 | 126 |  | CCn1cc(S(=O)(=O)N2CCC3=Cc4c(cnn4-c4ccc(F)cc4)C[C@]3(C(=O)c3cc(C(F)(F)F)ccn3)C2)cn1 |  |
| 7.5 | 173 | 48 | 0.42 | Cc1ccnc(C(=O)[C@]23Cc4cnn(-c5ccc(F)cc5)c4C=C2CCN(S(=O)(=O)c2ccc(C(F)(F)F)c(F)c2)C3)c1 |  |

| Structure (SMILES) | Ki [1] [nM] | AUC at 24 h [2] [ng·h/mL] | Cmax [3] [ng/mL] | Ki [4] [nM] | further results |
| --- | --- | --- | --- | --- | --- |
| O=C(c1ccccn1)[C@]12Cc3cnn(-c4ccc(F)cc4)c3C=C1CCN(S(=O)(=O)c1ccc(C(F)(F)F)cc1)C2 [DAZUCORILANT] | 12 |  |  |  |  |
